In ChEMBL document CHEMBL3877250, “Design, synthesis, and biological evaluation of (2E)-(2-oxo-1, 2-dihydro-3H-indol-3-ylidene)acetate derivatives as anti-proliferative agents through ROS-induced cell apoptosis” (Eur J Med Chem, 2016):

Columns and labels:
[1] = Cytotoxicity against human MDA-MB-231 cells assessed as growth inhibition at 20 uM after 72 hrs by CCK-8 assay; format: functional; conditions: MDA-MB-231, 72 h, read-out: GI
How it was run: (§1)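 Cells kept in RPMI 1640 with 10% heat-inactivated fetal calf serum and 1% streptomycin/penicillin at 37 °C, 5% CO2. After compound exposure, CCK-8 was added and cells were incubated 4 h at 37 °C, then absorbance was read at 450 nm. Viability is relative to untreated cells (100%). IC50 comes from nonlinear regression, mean of three separate determinations. Single-concentration screen at 20 µM.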

[2] = Cytotoxicity against human SK-BR-3 cells assessed as growth inhibition at 20 uM after 72 hrs by CCK-8 assay; format: functional; conditions: SK-BR-3, 72 h, read-out: GI; how it was run: as §1
[3] = Cytotoxicity against human OVCAR3 cells assessed as growth inhibition at 20 uM after 72 hrs by CCK-8 assay; format: functional; conditions: OVCAR-3, 72 h, read-out: GI; how it was run: as §1
[4] = Cytotoxicity against human Saos2 cells assessed as growth inhibition at 20 uM after 72 hrs by CCK-8 assay; format: functional; conditions: SAOS-2, 72 h, read-out: GI; how it was run: as §1
[5] = Cytotoxicity against human L02 cells after 72 hrs by CCK-8 assay; format: toxicity, cell-based; how it was run: as §1
[6] = Cytotoxicity against human HL60 cells after 72 hrs by CCK-8 assay; format: functional, cell-based; conditions: HL-60, 72 h; how it was run: as §1
[7] = Cytotoxicity against human L02 cells assessed as growth inhibition at 20 uM after 72 hrs by CCK-8 assay; format: toxicity, cell-based; conditions: read-out: GI; how it was run: as §1
[8] = Cytotoxicity against human HL60 cells assessed as growth inhibition at 20 uM after 72 hrs by CCK-8 assay; format: functional; conditions: HL-60, 72 h, read-out: GI; how it was run: as §1
[9] = Cytotoxicity against human SW480 cells assessed as growth inhibition at 20 uM after 72 hrs by CCK-8 assay; format: functional; conditions: SW480, 72 h, read-out: GI; how it was run: as §1
[10] = Cytotoxicity against human HCT116 cells assessed as growth inhibition at 20 uM after 72 hrs by CCK-8 assay; format: functional; conditions: HCT-116, 72 h, read-out: GI; how it was run: as §1
[11] = Antitumor activity against human HepG2 cells assessed as growth inhibition at 20 uM after 72 hrs by CCK-8 assay; format: functional; conditions: HepG2, 72 h, read-out: GI; how it was run: as §1

SMILES | inhibition of growth at 20 µM [1] | inhibition of growth at 20 µM [2] | inhibition of growth at 20 µM [3] | inhibition of growth at 20 µM [4] | IC50 at 72 h [5] | IC50 [6] | inhibition at 72 h, 20 µM [7] | inhibition of growth at 20 µM [8] | inhibition of growth at 20 µM [9] | inhibition of growth at 20 µM [10] | inhibition of growth at 20 µM [11]
CC(C)(C)OC(=O)/C=C1/C(=O)Nc2ccc([N+](=O)[O-])cc21 | 86.9% | 87.9% | 55.6% | 82.8% | 3.82 µM | 9.86 µM | 62% | 86.6% | 77.9% | 88.1% | 88.2%
Cc1c(Cl)ccc2c1NC(=O)/C2=C/C(=O)OC(C)(C)C | 87.3% | 87.9% | 57.4% | 82.6% | 6.26 µM | 3.64 µM | 64.3% | 82.9% | 77.2% | 89.9% | 69.7%
COc1ccc2c(c1)NC(=O)/C2=C/C(=O)OC(C)(C)C | 87.1% | 87% | 57.9% | 83.2% | 4.34 µM | 9.15 µM | 63.6% | 91.6% | 78.8% | 89.5% | 88.3%
COC(=O)/C=C1/C(=O)Nc2ccccc21 | 86.8% | 86.7% | 54.4% | 78.6% | 7.05 µM | 4.18 µM | 61.5% | 81.5% | 78.1% | 87% | 88%
CCN(CC)CCNC(=O)c1c(C)[nH]c(/C=C2\C(=O)Nc3ccc(F)cc32)c1C [SUNITINIB] |  |  |  |  | 4.62 µM | 4.95 µM |  |  |  |  | 
CN1C(=O)C(CC(=O)OC(C)(C)C)c2ccccc21 (stereo unspecified) |  |  |  |  | > 100 µM | 93.1 µM |  |  |  |  | 
CN1C(=O)/C(=C/C(=O)Oc2ccc3ccccc3c2)c2ccccc21 |  |  |  |  | 46.6 µM | 23.8 µM |  |  |  |  | 
CC(C)(C)OC(=O)CC1C(=O)Nc2ccc(Cl)cc21 (stereo unspecified) |  |  |  |  |  | 81.1 µM |  |  |  |  | 
COc1cccc2c1NC(=O)/C2=C/C(=O)OC(C)(C)C | 86.7% | 87.7% | 57.1% | 81.1% |  | 9.68 µM | 61.6% | 84.2% | 77.8% | 87.6% | 87.3%
CN1C(=O)/C(=C/C(=O)Oc2ccccc2)c2ccccc21 |  |  |  |  | 22.7 µM | 10.2 µM |  |  |  |  | 
CNC(=O)/C=C1/C(=O)N(C)c2ccccc21 |  |  |  |  | 19.1 µM | 10.7 µM |  |  |  |  | 
COc1ccc(OC(=O)/C=C2/C(=O)N(C)c3ccccc32)cc1 |  |  |  |  | 23.5 µM | 10.6 µM |  |  |  |  | 
CCOC(=O)/C=C1\C(=O)Nc2ccccc21 |  |  |  |  |  | > 100 µM |  |  |  |  | 
CN1C(=O)/C(=C/C(=O)Oc2ccc(Cl)cc2)c2ccccc21 |  |  |  |  |  | 12.2 µM |  |  |  |  | 
CC(=O)O[C@H]1C(=O)[C@@]2(C)[C@H]([C@H](OC(=O)c3ccccc3)[C@]3(O)C[C@H](OC(=O)[C@H](O)[C@@H](NC(=O)c4ccccc4)c4ccccc4)C(C)=C1C3(C)C)[C@]1(OC(C)=O)CO[C@@H]1C[C@@H]2O [PACLITAXEL] | 85.1% | 72.1% | 58.5% | 77.4% |  |  | 61.5% | 71% | 76.4% | 88.9% | 89.4%
COC(=O)CC1C(=O)Nc2ccccc21 (stereo unspecified) |  |  |  |  | > 100 µM | 114 µM |  |  |  |  | 
CN1C(=O)/C(=C/C(=O)O)c2ccccc21 |  |  |  |  |  | 83.7 µM |  |  |  |  | 
